# From PubChem
# Shown are actives, neighbours in structure and some others; about 2.6% of the full set was active somewhere.
# SENP6 inh – blocks the human protease SENP6 | AID 2599 | Recombinant SENP6 catalytic domain, aminoluciferin luminescence | 330,000 compounds, 1.8% hits | inhibition, % at 10 µM | Q9GZR1;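 active means inhibition above about 50% at the single tested dose, limit read from the data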;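 further: plate controls were DMSO wells with enzyme for no effect and DMSO wells lacking enzyme for full effect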
# SENP7 block – inhibitors of human SENP7 protease | Q9BQF6 | recombinant SENP7, Z-RLRGG-aminoluciferin luminescence, 40 min | inhibition, % at 5 µM | 330,000 compounds, 1.5% hits | AID 434973;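 active means inhibition above about 50% at the single test dose, limit read from the data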;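 further: plate controls were DMSO with enzyme for no effect and no enzyme buffer wells for full effect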
# Target sequence (Q9BQF6 706-1050 limits assumed): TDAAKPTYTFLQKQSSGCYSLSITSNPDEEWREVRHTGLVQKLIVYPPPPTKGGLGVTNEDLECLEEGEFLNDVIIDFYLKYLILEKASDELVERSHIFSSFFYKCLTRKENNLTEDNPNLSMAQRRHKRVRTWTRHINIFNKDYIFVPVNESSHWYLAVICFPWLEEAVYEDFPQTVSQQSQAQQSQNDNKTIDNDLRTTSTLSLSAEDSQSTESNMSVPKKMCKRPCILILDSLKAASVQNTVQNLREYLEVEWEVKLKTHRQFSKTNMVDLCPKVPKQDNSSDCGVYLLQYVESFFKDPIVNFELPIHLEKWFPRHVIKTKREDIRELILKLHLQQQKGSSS
# SENP8 block-1 – blocks the human protease SENP8; purified SENP8, Z-RLRGG-aminoluciferin cleavage, luminescence; inhibition, % at 10 µM; 330,000 compounds, 1.2% hits; in the data active means inhibition above about 50%
# Target sequence (Q96LD8 whole entry, looked up): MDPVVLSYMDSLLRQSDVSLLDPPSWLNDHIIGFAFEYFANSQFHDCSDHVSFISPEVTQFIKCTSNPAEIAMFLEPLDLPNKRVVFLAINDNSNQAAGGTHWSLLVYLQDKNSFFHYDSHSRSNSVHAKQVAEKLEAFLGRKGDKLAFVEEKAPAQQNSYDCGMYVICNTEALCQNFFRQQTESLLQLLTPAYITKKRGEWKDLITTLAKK
# SENP1 FRET inh – blocks the human SENP1 SUMO protease catalytic domain | recombinant SENP1 catalytic domain, CyPet-SUMO1-YPet FRET cleavage | inhibition, % at 10 µM | 360,000 compounds, 0.21% hits;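 active means inhibition at least 30% at 10 µM, raw YFP signal under a set limit, fluorescence ratio 0.5 to 1.5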;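 further: 0% = enzyme with DMSO and 100% = no enzyme wells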
#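 Test system: recombinant human SENP1 catalytic domain, His6-tagged / Medium: pH 8 Tris buffer with EDTA, NaCl, BME, BSA, NP40, catalase / Also added: SUMO1 FRET substrate flanked by Cypet and Ypet, 25 nM / Times: 50 min reaction at room temperature / Signal: FRET, CFP and YFP emission / Control set: no-enzyme low control and enzyme-plus-DMSO high control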
# Platelet DG rel – platelet dense granule release activity | human platelet-rich plasma, SFLLRN dense granule ATP release, luminescence | inhibition, %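 (compounds screened at 7.5 µM in platelet-rich plasma)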 | 300,000 compounds, 0.22% hits | AID 1663;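 active means mean replicate score, as percent of positive control, at or above 50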
# SENP8 block-2 – inhibitors of human SENP8 protease; 360,000 compounds, 0.64% hits; recombinant SENP8, Nedd8 substrate fluorescence; inhibition, % at 20 µM; Q96LD8; in the data active means inhibition mostly above about 40%, no sharp cut-off; inactive means mostly below about 27%
# SENP8 confirm – confirmation of human SENP8 protease inhibitors; shares compounds with SENP7 block; 6,200 compounds, 40% hits; Recombinant SENP8, Z-RLRGG-aminoluciferin luminescence, 60 min; inhibition, % at 12.5 µM; AID 488912;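 active means mean inhibition across replicates above about 50%, limit read from the data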
# SENP6 confirm – confirmation of human SENP6 protease inhibitors; inhibition, % at 12.5 µM; 6,200 compounds, 58% hits; shares compounds with SENP7 block; AID 488915; recombinant SENP6, Z-RLRGG-aminoluciferin luminescence
# SENP7 conf – confirmation of human SENP7 protease inhibitors; inhibition, % at 12.5 µM; 6,200 compounds, 69% hits; recombinant SENP7, Z-RLRGG-aminoluciferin luminescence, 40 min; shares compounds with SENP7 block
# Casp3 SENP sel – selectivity test for SENP inhibitors: human caspase-3 inhibition; shares compounds with SENP7 block; purified caspase-3, Z-DEVD-aminoluciferin luminescence, 60 min; inhibition, % at 12.5 µM; 6,200 compounds, 60% hits; AID 488918;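 active means mean inhibition above about 50%, limit read from the data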;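 further: plate controls were enzyme with DMSO for no effect and wells without caspase-3 for full effect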
# SENP luc ctr – luminescence interference (SENP counter-screen) | 6,200 compounds, 39% hits | inhibition, % at 12.5 µM | shares compounds with SENP7 block | AID 488919 | Pre-incubated SENP8/Z-RLRGG-aminoluciferin, luciferase luminescence interference;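 active means mean inhibition above about 50% when retested at one dose, limit read from the data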;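 further: plate controls were DMSO wells with completed reaction for no effect and substrate without enzyme for full effect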
# Starred values were filed as active, the others as inactive; i = inactive; · = no result shown.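 How the source made its calls, unless noted: active means mean inhibition above about 50% in the one-dose retest (limit read from the data); inactive means the rest.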
SMILES,SENP6 inh,SENP7 block,SENP8 block-1,SENP1 FRET inh,Platelet DG rel,SENP8 block-2,SENP8 confirm,SENP6 confirm,SENP7 conf,Casp3 SENP sel,SENP luc ctr
Fc1cccc(/C=N/Nc2nncc3ccccc23)c1,92*,96*,90*,4,24,19,78*,94*,98*,89*,61*
O=C(Nc1ccc(OC(F)F)c(Cl)c1)c1ccccn1,85*,85*,79*,1,8,12,74*,75*,95*,68*,27
CC(=O)Nc1ccc2c(c1)OCCO2,10,0,2,2,-4,22,·,·,·,·,·
COc1ccc2cc(-c3cc(C(=O)O)c4ccccc4n3)ccc2c1,83*,63*,54*,-2,30,i,73*,72*,88*,81*,40
O=C(COC(=O)CNC(=O)c1ccc(Br)o1)Nc1ccc2c(c1)OCCO2,-7,-2,-3,1,-2,13,·,·,·,·,·
COc1ccc(-c2cc(-c3cc(C)ccc3O)[nH]n2)cc1,72*,61*,56*,1,-1,-1,75*,74*,88*,19,39
CCCC(=O)Nc1ccccc1NC(=O)c1ccc(OCC)cc1,-3,-1,1,4,3,14,·,·,·,·,·
O=C(Cn1nnc(-c2ccccc2)n1)N/N=C/c1cccc([N+](=O)[O-])c1,2,-1,-11,0,-14,16,·,·,·,·,·
O=C(OCc1ccccc1)c1ccccc1O,15,40,22,·,·,·,·,·,·,·,·
CCOC(=O)c1c(C)oc2c1c(C=NCCC(=O)O)c(O)c1ccccc12,77*,26,66*,-32,-2,32,-18,44,20,-3,2
N#CCC(C(=O)c1cccnc1)c1ccccc1 (stereo not given),·,·,·,1,·,21,·,·,·,·,·
O=C(CCc1ccccc1)N[C@@H]1c2ccccc2CC[C@H]1OCc1ccccc1,·,-5,·,3,·,-1,·,·,·,·,·
C[C@@H]1CCCCO[C@@H](CN(C)S(=O)(=O)c2cn(C)cn2)[C@@H](C)CN([C@H](C)CO)C(=O)c2cc(NC(=O)Nc3ccc(C(F)(F)F)cc3)ccc2O1,·,·,·,0,·,2,·,·,·,·,·
O=C(O)c1cc(Cl)ccc1OS(=O)(=O)c1ccc(Cl)s1,22,4,-9,-2,·,0,·,·,·,·,·
Cc1ccc(-c2nc(-c3nccc4ccccc34)oc2-c2ccccc2)cc1,69*,81*,48,-136,3,-309,48,50*,84*,84*,72*
COc1ccc(C(=O)N=c2sc3c(C)ccc(OC)c3n2C)cc1,98*,99*,90*,3,20,-405,-18,1,15,8,25
c1coc(-c2nc(-c3ccncc3)no2)c1,72*,62*,33,0,·,-1,17,53*,85*,82*,21
CC(NC(=O)[C@H](C)N1C(=O)N2CCc3c([nH]c4ccccc34)[C@@]2(C)C1=O)c1ccccc1 (stereo not given in full),-9,-4,-3,-1,-1,33,·,·,·,·,·
O=C(COC(=O)c1cc([N+](=O)[O-])ccc1N1CCOCC1)Nc1cccc(F)c1,-10,-17,-13,1,-26,15,·,·,·,·,·
CC1=NN(c2ccccc2)C(=O)C1C(=O)c1ccccc1 (stereo not given),-2,7,4,2,8,19,·,·,·,·,·
O=C(Nc1ccc(N2CCCCC2)cc1)c1ccc(F)cc1F,88*,80*,77*,4,32,7,33,77*,88*,84*,14
COc1ccc(C(=O)NCCc2nnc3ccc(SCC(=O)N4CCCC4)nn23)cc1,-2,-4,0,3,2,0,·,·,·,·,·
CCOc1ccc(NC(=O)n2ncc3c(C)cccc32)cc1,64*,91*,81*,0,11,22,-4,3,6,10,-3
CCOc1ccccc1CN1CCNC(=O)C1CC(=O)NCc1cc(C)n(C)n1 (stereo not given),0,-1,5,-3,10,-20,·,·,·,·,·
CCS(=O)(=O)NCc1csc(-c2ccccc2)n1,0,-1,1,4,-2,8,·,·,·,·,·
SMILES,SENP6 inh,SENP7 block,SENP8 block-1,SENP1 FRET inh,Platelet DG rel,SENP8 block-2,SENP8 confirm,SENP6 confirm,SENP7 conf,Casp3 SENP sel,SENP luc ctr
COc1cccc(NC(=O)Nc2ccc3nc(C)c(C)nc3c2)c1,54*,46,39,9,21,-283,11,36,58*,59*,7
CCc1ccc(-c2nc(-c3ccncc3)no2)cc1,87*,90*,80*,-1,·,26,84*,88*,97*,80*,67*
CCCc1cc(=O)[nH]c(SCC(=O)c2ccc3c(c2)NC(=O)CO3)n1,98*,6,0,3,3,8,-15,-10,-12,-4,-9
CC1CCN(C(=O)CCNS(=O)(=O)c2ccc3c(c2)oc(=O)n3C)CC1,13,-3,3,2,2,18,·,·,·,·,·
CN(C)S(=O)(=O)c1cccc(NC(=O)COC(=O)CNC(=O)c2cccc([N+](=O)[O-])c2)c1,-18,-2,2,2,2,-6,·,·,·,·,·
O=S(=O)(Nc1nc(-c2sccc2Cl)cs1)c1cc(Cl)ccc1Cl,74*,3,10,4,3,37,9,15,5,6,11
Cn1c(=N)n(CC(=O)c2ccc(F)cc2)c2ccccc21,62*,20,46,4,·,22,34,25,25,38,62*
c1ccc(-c2cnc(-c3ccccc3)nc2)cc1,73*,90*,62*,1,-19,3,11,17,7,9,8
CCSc1nnc(NC(=O)c2cnccn2)s1,-3,4,7,·,-1,·,·,·,·,·,·
c1ccc(COc2ccc(OCCCn3cncn3)cc2)cc1,73*,77*,52*,-2,24,24,74*,73*,89*,77*,74*
COc1cccc(-c2nc3ccccc3s2)c1,92*,96*,95*,6,11,-14,96*,98*,102*,95*,95*
CCOc1ccc(-c2cn(-c3ccccc3OC)c(=S)[nH]2)cc1,8,5,3,-12,-12,-3,·,·,·,·,·
Cc1ccc(-c2noc(COC(=O)c3ccco3)n2)cc1,78*,68*,63*,-1,·,15,76*,76*,95*,72*,68*
CC(=O)c1ccc(N=Nc2c(C)[nH][nH]c2=O)cc1,55*,79*,41,4,15,56*,56*,57*,76*,88*,38
